# Assay outcomes from PubChem BioAssay.
# Hits are enriched below; roughly 3% of the tested compounds scored in any of these assays.
# UBC13 polyUb – inhibitors of human UBC13 polyubiquitin chain formation. P61088. TR-FRET. actives 0.47% (n = 330,000). inhibition, % at 20 µM. AID 485273; in the data active = inhibition above about 45%, passing the limit was not always enough
# SENP7 inh – SENP7 protease inhibition. Q9BQF6. inhibition, % at 5 µM. actives 1.5% (n = 330,000). recombinant SENP7, Z-RLRGG-aminoluciferin luminescence, 40 min;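 active = inhibition above about 50% at the single test dose, limit read from the data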;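 also: plate controls were DMSO with enzyme for no effect and no enzyme buffer wells for full effect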
# Target sequence (Q9BQF6 706-1050 limits assumed): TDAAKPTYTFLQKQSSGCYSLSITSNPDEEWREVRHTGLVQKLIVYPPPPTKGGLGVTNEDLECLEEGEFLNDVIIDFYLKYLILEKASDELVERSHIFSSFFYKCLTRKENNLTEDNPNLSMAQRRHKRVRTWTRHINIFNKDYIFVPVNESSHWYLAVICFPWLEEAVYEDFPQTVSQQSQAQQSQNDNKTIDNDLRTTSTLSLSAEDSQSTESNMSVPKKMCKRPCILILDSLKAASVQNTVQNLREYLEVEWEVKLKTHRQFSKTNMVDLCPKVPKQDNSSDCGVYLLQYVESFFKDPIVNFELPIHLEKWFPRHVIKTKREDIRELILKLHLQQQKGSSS
# SENP6 inh – SENP6 protease inhibition | Q9GZR1 | Recombinant SENP6 catalytic domain, aminoluciferin luminescence | inhibition, % at 10 µM | actives 1.8% (n = 330,000) | AID 2599;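 active = inhibition above about 50% at the single tested dose, limit read from the data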;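 also: plate controls were DMSO wells with enzyme for no effect and DMSO wells lacking enzyme for full effect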
# SENP8 block-1 – blocks the human protease SENP8; Q96LD8; purified SENP8, Z-RLRGG-aminoluciferin cleavage, luminescence; inhibition, % at 10 µM; actives 1.2% (n = 330,000); in the data active = inhibition above about 50%
# Apaf-1 inh – inhibitors of human Apaf-1 apoptosome. O14727. reconstituted apoptosome caspase-3 activity, DEVD-Rh110 fluorescence. inhibition, % at 20 µM. actives 0.71% (n = 330,000). AID 489030; active = inhibition of at least 40% at 20 µM;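 also: plate controls were DMSO wells for no effect and DEVD-CHO caspase inhibitor wells for full effect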
#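 Assay system: Apoptosome proteins | Medium: pH 7.5 Hepes buffer with CHAPS, BSA, DTT | Also added: Cytochrome c and DEVD-Rh110 substrate | Times: 30 min plus 50 min, RT | Detection: Rhodamine 110 fluorescence at Ex 480/Em 540 nm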
# SENP8 block-2 – inhibitors of human SENP8 protease; Q96LD8; recombinant SENP8, Nedd8 substrate fluorescence; inhibition, % at 20 µM; actives 0.64% (n = 360,000); in the data active = inhibition mostly above about 40%, no sharp cut-off; inactive = mostly below about 27%
# SENP8 conf – SENP8 (human) inhibition, single concentration confirmation; purified SENP8, Nedd8-AMC/pro-Nedd8 cleavage fluorescence, 30 min; shares compounds with SENP8 block-2; AID 624319; actives 15% (n = 1,400); inhibition, % at 25 µM; in the data active = inhibition mostly above about 39%, no sharp cut-off; inactive = mostly below about 34%
# An asterisk follows results filed as active; . = not tested or not shown.
SMILES,UBC13 polyUb,SENP7 inh,SENP6 inh,SENP8 block-1,Apaf-1 inh,SENP8 block-2,SENP8 conf
C/C(=N\NC(N)=O)C1CC(Cc2ccccc2)C(=O)O1 (centres undefined),-8,-4,10,4,-8,5,.
CCN(CC)c1ccc2cc(-c3nc(-c4cc5ccccc5oc4=O)cs3)c(=O)oc2c1,.,.,.,.,.,-444,.
Fc1ccccc1N=C1NN=C(c2ccccc2)CS1,-5,0,-19,11,18,-28,.
C=CC(C)(O)CCC=C(C)C (centres undefined),6,-6,-2,8,-13,41*,17
O=C(N/N=C/c1c[nH]c2ccc(Br)cc12)c1ccc2c(c1)OCO2,18,5,-11,6,14,-80,.
Cc1nc(SCC(=O)Nc2ccc(CN3CCCC3)cc2)c2c(C)c(C)sc2n1,22,7,-2,1,40,4,.
O=C(COc1ccccc1)N1CCN(C(=O)c2cccc(F)c2)CC1,18,8,-12,2,-3,41*,36
CCc1nc2c(OCC3CCCCC3)cccn2c1N(C)C(=O)c1ccccc1F,.,.,.,.,.,6,.
Cc1cc(C(=O)O/N=C(\N)c2ccc(C(C)(C)C)cc2)no1,3,0,-12,-6,-18,8,.
CN(CCO)c1cc(Sc2nc3ccccc3s2)c2nonc2c1[N+](=O)[O-],-30,-3,30,2,52*,55*,32
C=C(C)Cn1c(NCCOC)nc2c1c(=O)[nH]c(=O)n2C,-1,0,-3,-6,-40,40*,9
CCOC(=O)c1ccc(N2C(=O)Cc3ccccc3C2=O)cc1,-4,4,28,4,11,63*,27*
CC1=C(SCc2ccccc2)C(=O)c2ccccc2C1=O,.,.,.,.,.,40,.
Cc1ccc(NC(=O)c2ccc(Nc3c([N+](=O)[O-])cc([N+](=O)[O-])cc3[N+](=O)[O-])cc2)cc1,-37,5,-14,1,3,42*,19
CCc1ccc(C(N)=S)cc1,15,6,33,7,-11,8,.
O=[N+]([O-])c1ccc(N2CCN(c3nc(-c4ccc(Cl)cc4)cs3)CC2)cc1,-6,6,-12,-7,-1,43*,-9
O=C(Nc1cccc(Cl)c1)c1ccc(NCC2CCCO2)c([N+](=O)[O-])c1 (centres undefined),-42,-7,-11,5,-11,44*,13
O=C(O)c1cccc(Br)c1,.,.,.,.,.,42*,4
CCc1ccc2c(c1)c1nnc(NN)nc1n2CC,-5,0,7,6,-4,72*,11
COc1ccc(C(=O)Oc2cc(C)[nH]c(=O)c2[N+](=O)[O-])c(OC)c1,-1,-7,-7,7,-4,-2,.
Cc1ccc(S(=O)(=O)Oc2ccc(/C=N/NC(=O)c3nn(C)cc3Cl)cc2)cc1,-4,-8,-20,-12,23,12,.
COC/C=C/C1=CC2=CC(=O)C(C)(OC(=O)c3cnc4ccccc4n3)C(=O)C2=CN1CCCCO (centres undefined),-80,15,31,9,32,56*,46*
N#CC(=C1C=CC(=NO)C(Cl)=C1)c1ccccc1,.,.,.,.,.,5,.
CC1(C)CC(=O)c2c(O)cc(OCC(=O)Nc3ccc(S(N)(=O)=O)cc3)cc2O1,11,-1,-14,10,-7,57*,13
O=c1c2ccccc2nc(SCCN2CCCCC2)n1CCc1ccccc1,12,-1,5,7,12,6,.
